For 13 compounds, IC50 and Ki results are on record in ChEMBL document CHEMBL1147015, “Design and synthesis of selective, high-affinity inhibitors of human cytochrome P450 2J2” (Bioorg Med Chem Lett, 2006).

Assay [1] concerns the target T1, Cytochrome P450 2J2 (Homo sapiens, UniProt P51589).
T1 sequence (P51589 whole entry): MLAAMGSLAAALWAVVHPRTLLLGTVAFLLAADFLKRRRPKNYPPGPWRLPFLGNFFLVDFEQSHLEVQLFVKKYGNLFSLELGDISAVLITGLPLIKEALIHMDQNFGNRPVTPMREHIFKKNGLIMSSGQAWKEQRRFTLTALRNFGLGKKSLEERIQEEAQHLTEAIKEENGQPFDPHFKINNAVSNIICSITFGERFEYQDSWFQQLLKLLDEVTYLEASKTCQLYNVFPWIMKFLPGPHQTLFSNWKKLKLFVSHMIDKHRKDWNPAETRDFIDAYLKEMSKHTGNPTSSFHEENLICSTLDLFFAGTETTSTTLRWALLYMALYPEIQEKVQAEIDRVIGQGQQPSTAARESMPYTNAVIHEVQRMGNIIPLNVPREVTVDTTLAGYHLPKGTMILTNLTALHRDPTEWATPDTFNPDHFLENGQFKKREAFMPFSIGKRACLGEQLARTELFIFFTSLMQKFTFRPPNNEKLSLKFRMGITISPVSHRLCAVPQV
The assay can be described thus: Inhibition of human recombinant CYP2J2 expressed in baculovirus-infected Sf9 insect cells. In outline:
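Ebastine hydroxylation used as the read-out. Ebastine (0.5 μM) plus inhibitor incubated at 37 °C for 2 or 4 min with Sf9 microsomes (1 nM CYP2J2) in 0.1 M phosphate buffer pH 7.4, 0.1 mM EDTA and NADPH-generating system. Stopped with cold CH3CN/CH3COOH (10:1); protein spun out; supernatant analysed by HPLC on C18. IC50 determined.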

Assay [2] deals with T2, Cytochrome P450 2B6 (Homo sapiens, UniProt P20813).
T2 sequence (P20813 whole entry): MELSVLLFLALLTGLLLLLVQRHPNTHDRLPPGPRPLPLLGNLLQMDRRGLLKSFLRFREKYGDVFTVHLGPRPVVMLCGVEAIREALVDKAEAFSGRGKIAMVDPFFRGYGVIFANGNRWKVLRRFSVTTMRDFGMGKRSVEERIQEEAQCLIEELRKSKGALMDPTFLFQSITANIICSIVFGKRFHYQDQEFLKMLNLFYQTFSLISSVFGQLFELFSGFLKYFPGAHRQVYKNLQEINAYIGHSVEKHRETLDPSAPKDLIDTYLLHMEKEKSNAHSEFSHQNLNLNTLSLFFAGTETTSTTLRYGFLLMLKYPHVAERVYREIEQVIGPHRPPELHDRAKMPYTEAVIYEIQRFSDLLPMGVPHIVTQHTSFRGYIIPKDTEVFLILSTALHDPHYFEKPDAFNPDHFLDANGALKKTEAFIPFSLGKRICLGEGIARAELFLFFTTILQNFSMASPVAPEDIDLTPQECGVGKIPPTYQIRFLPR
Description: Inhibition of human recombinant CYP2B6. The format is ADME.

Assay [3] addresses T3, Cytochrome P450 2C8 (Homo sapiens, UniProt P10632).
T3 sequence (P10632 whole entry): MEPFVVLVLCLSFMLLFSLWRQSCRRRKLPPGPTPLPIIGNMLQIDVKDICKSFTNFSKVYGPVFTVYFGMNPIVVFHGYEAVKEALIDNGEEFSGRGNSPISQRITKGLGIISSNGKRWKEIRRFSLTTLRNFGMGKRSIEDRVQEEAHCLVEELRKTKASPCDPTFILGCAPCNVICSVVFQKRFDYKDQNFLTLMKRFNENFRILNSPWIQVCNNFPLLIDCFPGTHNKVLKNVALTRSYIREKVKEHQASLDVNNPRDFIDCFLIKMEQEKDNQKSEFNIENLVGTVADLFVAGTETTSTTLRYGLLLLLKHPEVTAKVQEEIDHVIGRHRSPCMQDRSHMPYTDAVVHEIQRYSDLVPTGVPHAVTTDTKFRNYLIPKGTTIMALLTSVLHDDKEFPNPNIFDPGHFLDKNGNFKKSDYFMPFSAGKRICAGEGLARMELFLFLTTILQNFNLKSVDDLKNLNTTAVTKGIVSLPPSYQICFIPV
The assay can be described thus: Inhibition of human recombinant CYP2C8. In kind it is ADME.

For assay [4], the target named is Cytochrome P450 2C9 (Homo sapiens, UniProt P11712). The assay can be described thus: Inhibition of human recombinant CYP2C9. The format is ADME.
In assay [5] the target is Cytochrome P450 3A4 (Homo sapiens, UniProt P08684). The assay can be described thus: Inhibition of human recombinant CYP3A4. The format is ADME.
Cytochrome P450 3A4, sequence (P08684 whole entry): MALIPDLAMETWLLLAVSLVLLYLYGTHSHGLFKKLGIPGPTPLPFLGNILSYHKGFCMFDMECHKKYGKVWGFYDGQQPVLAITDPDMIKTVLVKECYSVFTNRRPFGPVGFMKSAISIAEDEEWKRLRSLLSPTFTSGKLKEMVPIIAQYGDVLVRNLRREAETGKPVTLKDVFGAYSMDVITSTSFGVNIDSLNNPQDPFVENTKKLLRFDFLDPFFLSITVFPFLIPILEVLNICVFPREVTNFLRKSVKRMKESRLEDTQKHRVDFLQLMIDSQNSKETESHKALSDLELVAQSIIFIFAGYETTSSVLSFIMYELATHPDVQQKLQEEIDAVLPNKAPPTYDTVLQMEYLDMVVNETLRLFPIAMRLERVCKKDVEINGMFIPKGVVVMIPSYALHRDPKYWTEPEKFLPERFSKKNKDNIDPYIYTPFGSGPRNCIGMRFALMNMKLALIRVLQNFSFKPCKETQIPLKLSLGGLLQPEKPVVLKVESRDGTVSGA

Cytochrome P450 2C9, sequence (P11712 whole entry): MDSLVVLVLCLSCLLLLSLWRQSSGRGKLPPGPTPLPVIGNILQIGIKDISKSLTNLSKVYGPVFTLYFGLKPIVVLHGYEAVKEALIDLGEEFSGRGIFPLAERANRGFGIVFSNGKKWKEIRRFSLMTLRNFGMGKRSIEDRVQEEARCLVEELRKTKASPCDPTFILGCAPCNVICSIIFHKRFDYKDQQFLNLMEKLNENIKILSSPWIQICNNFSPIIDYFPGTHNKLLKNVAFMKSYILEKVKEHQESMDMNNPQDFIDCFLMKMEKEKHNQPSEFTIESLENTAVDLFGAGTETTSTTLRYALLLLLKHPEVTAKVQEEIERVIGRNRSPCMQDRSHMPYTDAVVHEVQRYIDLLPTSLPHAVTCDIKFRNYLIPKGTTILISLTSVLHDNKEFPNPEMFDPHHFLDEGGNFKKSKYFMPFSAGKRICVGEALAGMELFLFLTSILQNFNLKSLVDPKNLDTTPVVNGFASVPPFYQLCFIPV

A word on the IC50: it is the concentration that inhibits the measured activity by half. Usually Ki stands for a measure of affinity in units of concentration, obtained from inhibition or displacement. As for `CCCc1ccc(C(=O)CCCN2CCC(C(O)(c3ccccc3)c3ccccc3)CC2)cc1`, the IC50 in assay [1] is 0.4 µM; in assay [2], 28 µM; in assay [3], > 100 µM; in assay [4], 26 µM; in assay [5] it was 7.9 µM. For the same compound, in assay [1], the Ki is 0.16 µM.
In the case of `CC(C)(C)c1ccc(C(=O)CCCN2CCC(C(O)(c3ccccc3)c3ccccc3)CC2)cc1` [TERFENADONE], in assay [1], the half-maximal inhibitory concentration (IC50) worked out at 0.7 µM.
Consider `O=C(CCCN1CCC(C(O)(c2ccccc2)c2ccccc2)CC1)c1ccc(Br)cc1`, for which the concentration for half-maximal inhibition (IC50) in assay [1] is 4.2 µM.
With `Cc1ccc(C(=O)CCCN2CCC(C(O)(c3ccccc3)c3ccccc3)CC2)cc1`, the IC50 in assay [1] was found to be 0.7 µM.
Take `CCc1ccc(C(=O)CCCN2CCC(C(O)(c3ccccc3)c3ccccc3)CC2)cc1`: the IC50 in assay [1] turned out to be 0.6 µM.
In the case of `CCCCc1ccc(C(=O)CCCN2CCC(C(O)(c3ccccc3)c3ccccc3)CC2)cc1`, the IC50 in assay [1] amounted to 0.7 µM.
On the same count and under the same terms, then `O=C(CCCN1CCC(C(O)(c2ccccc2)c2ccccc2)CC1)c1ccc2c(c1)OCO2`, with 6.7 µM; and `O=C(CCCN1CCC(C(O)(c2ccccc2)c2ccccc2)CC1)c1ccc(CC(F)F)cc1`, with 2.2 µM.
Turning to `CC(=O)OCCCc1ccc(C(=O)CCCN2CCC(C(O)(c3ccccc3)c3ccccc3)CC2)cc1`, the half-maximal inhibitory concentration (IC50) in assay [1] is 2.5 µM.
Turning to `COc1ccc(C(=O)CCCN2CCC(C(O)(c3ccccc3)c3ccccc3)CC2)cc1`, in assay [1], the IC50 was determined as 7.6 µM.
Turning to `C=CCc1ccc(C(=O)CCCN2CCC(C(O)(c3ccccc3)c3ccccc3)CC2)cc1`, the IC50 in assay [1] is 0.4 µM; in assay [2] it was 21 µM; in assay [3], > 100 µM; in assay [4], 21 µM; in assay [5], 5.5 µM.
With `O=C(CCCN1CCC(C(O)(c2ccccc2)c2ccccc2)CC1)c1ccc(CCCO)cc1`, the IC50 in assay [1] amounted to 1.9 µM.
For the compound `O=C(CCCN1CCC(C(O)(c2ccccc2)c2ccccc2)CC1)c1ccc(CCO)cc1`, in assay [1], the 50% inhibitory concentration (IC50) is 1.3 µM.
